Experimental data: ChEMBL document CHEMBL1157638, “Fluorescent epigenetic small molecule induces expression of the tumor suppressor ras-association domain family 1A and inhibits human prostate xenograft” (J Med Chem, 2010)
Activity calls are given as the source filed them. The rule behind the calls is not given here.

Experiments:
NCI-H23 [1] = test: Growth inhibition of human NCI-H23 cells assessed as cell growth at 100 nM relative to untreated control; assay type: functional; details: read-out: Activity
SK-MEL-28 = test: Growth inhibition of human SK-MEL-28 cells assessed as cell growth at 100 nM relative to untreated control; assay type: functional; details: read-out: Activity
UACC-257 = test: Growth inhibition of human UACC257 cells assessed as cell growth at 100 nM relative to untreated control; assay type: functional; details: read-out: Activity
IGROV-1 = test: Growth inhibition of human IGROV1 cells assessed as cell growth at 100 nM relative to untreated control; assay type: functional; details: read-out: Activity
OVCAR-5 = test: Growth inhibition of human OVCAR5 cells assessed as cell growth at 100 nM relative to untreated control; assay type: functional; details: read-out: Activity
RXF 393 [2] = test: Growth inhibition of human RXF393 cells assessed as cell growth at 100 nM relative to untreated control; assay type: functional; details: read-out: Activity
NCI-H522 = test: Growth inhibition of human NCI-H522 cells assessed as cell growth at 1 uM relative to untreated control; assay type: functional; details: read-out: Activity
HT-29 [3] = test: Growth inhibition of human HT-29 cells assessed as cell growth at 1 uM relative to untreated control; assay type: functional; details: read-out: Activity
SNB-19 [4] = test: Growth inhibition of human SNB19 cells assessed as cell growth at 1 uM relative to untreated control; assay type: functional; details: read-out: Activity
NCI-H23 [5] = test: Growth inhibition of human NCI-H23 cells assessed as cell growth at 1 nM relative to untreated control; assay type: functional; details: read-out: Activity
HCT-116 [6] = test: Growth inhibition of human HCT116 cells assessed as cell growth at 1 nM relative to untreated control; assay type: functional; details: read-out: Activity
Method in brief: (§1)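 Run externally at the National Cancer Institute as a 59-cell-line panel screen, with concentrations up to 100 μM. Growth was scored relative to control, where negative growth or total cell kill was possible. Data are in the Supporting Information.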

HCT-15 = test: Growth inhibition of human HCT15 cells assessed as cell growth at 1 nM relative to untreated control; assay type: functional; details: read-out: Activity; method in brief: as §1
SF-539 = test: Growth inhibition of human SF539 cells assessed as cell growth at 1 nM relative to untreated control; assay type: functional; details: read-out: Activity
M14 = test: Growth inhibition of human M14 cells assessed as cell growth at 1 nM relative to untreated control; assay type: functional; details: read-out: Activity
SK-OV-3 = test: Growth inhibition of human SKOV3 cells assessed as cell growth at 1 uM relative to untreated control; assay type: functional; details: read-out: Activity
OVCAR-3 = test: Growth inhibition of human OVCAR-3 cells assessed as cell growth at 1 nM relative to untreated control; assay type: functional; details: read-out: Activity
ACHN [7] = test: Growth inhibition of human ACHN cells assessed as cell growth at 1 nM relative to untreated control; assay type: functional; details: read-out: Activity
RXF 393 [8] = test: Growth inhibition of human RXF393 cells assessed as cell growth at 1 nM relative to untreated control; assay type: functional; details: read-out: Activity
TK-10 = test: Growth inhibition of human TK10 cells assessed as cell growth at 1 nM relative to untreated control; assay type: functional; details: read-out: Activity
UO-31 [9] = test: Growth inhibition of human UO31 cells assessed as cell growth at 1 nM relative to untreated control; assay type: functional; details: read-out: Activity
MCF7 = test: Growth inhibition of human MCF7 cells assessed as cell growth at 1 nM relative to untreated control; assay type: functional; details: read-out: Activity
RXF 393 [10] = test: Growth inhibition of human RXF393 cells assessed as cell growth at 1 uM relative to untreated control; assay type: functional; details: read-out: Activity
SN12C = test: Growth inhibition of human SN12C cells assessed as cell growth at 1 uM relative to untreated control; assay type: functional; details: read-out: Activity
UO-31 [11] = test: Growth inhibition of human UO31 cells assessed as cell growth at 1 uM relative to untreated control; assay type: functional; details: read-out: Activity
MOLT-4 = test: Growth inhibition of human MOLT4 cells assessed as cell growth at 10 uM relative to untreated control; assay type: functional; details: read-out: Activity
HOP-62 [12] = test: Growth inhibition of human HOP62 cells assessed as cell growth at 10 uM relative to untreated control; assay type: functional; details: read-out: Activity; method in brief: as §1
HCT-116 [13] = test: Growth inhibition of human HCT116 cells assessed as cell growth at 10 uM relative to untreated control; assay type: functional; details: read-out: Activity; method in brief: as §1
HT-29 [14] = test: Growth inhibition of human HT-29 cells assessed as cell growth at 10 uM relative to untreated control; assay type: functional; details: read-out: Activity
SNB-19 [15] = test: Growth inhibition of human SNB19 cells assessed as cell growth at 10 uM relative to untreated control; assay type: functional; details: read-out: Activity
ACHN [16] = test: Growth inhibition of human ACHN cells assessed as cell growth at 10 uM relative to untreated control; assay type: functional; details: read-out: Activity
DU-145 = test: Growth inhibition of human DU145 cells assessed as cell growth at 10 uM relative to untreated control; assay type: functional; details: read-out: Activity; method in brief: as §1
HOP-62 [17] = test: Growth inhibition of human HOP62 cells; assay type: functional; method in brief: as §1
KM12 [18] = test: Growth inhibition of human KM12 cells; assay type: functional
SW-620 [19] = test: Growth inhibition of human SW620 cells; assay type: functional
786-0 [20] = test: Growth inhibition of human 786-0 cells; assay type: functional
ACHN [21] = test: Growth inhibition of human ACHN cells; assay type: functional
[22] = biological target: DNA (cytosine-5)-methyltransferase 1 (Homo sapiens) (UniProt P26358); test: Inhibition of DNA methyltransferase activity in human PC3 cells at 2 uM after 3 days; assay type: cell-based; details: PC-3
Method in brief: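 PC-3 cells in complete growth medium treated 3 days with compound, then harvested. Nuclear extracts prepared by kit protocol, and DNMT activity measured with a commercial DNMT activity kit against untreated cells. Mean of three independent experiments ± SEM.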

Mus musculus = test: Toxicity in BALB/c mouse up to 550 mg/kg, po; assay type: organism-based; parameters: dose 550 mg/kg, route oral; details: in vivo
[23] = Therapeutic index, ratio of toxic dose in BALB/c mouse to antitumor dose in human PC3 cells xenografted BALB/c mouse; assay type: cell-based, PC-3; details: in vivo, read-out: TI
HOP-62 [24] = test: Growth inhibition of human HOP62 cells assessed as cell growth at 1 nM relative to untreated control; assay type: functional; details: read-out: Activity; method in brief: as §1
HOP-92 = test: Growth inhibition of human HOP92 cells assessed as cell growth at 1 nM relative to untreated control; assay type: functional; details: read-out: Activity; method in brief: as §1
HCT-116 [25] = test: Growth inhibition of human HCT116 cells assessed as cell growth at 10 nM relative to untreated control; assay type: functional; details: read-out: Activity; method in brief: as §1
KM12 [26] = test: Growth inhibition of human KM12 cells assessed as cell growth at 10 nM relative to untreated control; assay type: functional; details: read-out: Activity
SW-620 [27] = test: Growth inhibition of human SW620 cells assessed as cell growth at 10 nM relative to untreated control; assay type: functional; details: read-out: Activity
NCI/ADR-RES = test: Growth inhibition of human NCI/ADR-RES cells assessed as cell growth at 10 nM relative to untreated control; assay type: functional; details: read-out: Activity
786-0 [28] = test: Growth inhibition of human 786-0 cells assessed as cell growth at 10 nM relative to untreated control; assay type: functional; details: read-out: Activity
RXF 393 [29] = test: Growth inhibition of human RXF393 cells assessed as cell growth at 10 nM relative to untreated control; assay type: functional; details: read-out: Activity
[30] = read-out: LC50 (the source's name)

Sequence of DNA (cytosine-5)-methyltransferase 1 (Homo sapiens) (P26358 whole entry): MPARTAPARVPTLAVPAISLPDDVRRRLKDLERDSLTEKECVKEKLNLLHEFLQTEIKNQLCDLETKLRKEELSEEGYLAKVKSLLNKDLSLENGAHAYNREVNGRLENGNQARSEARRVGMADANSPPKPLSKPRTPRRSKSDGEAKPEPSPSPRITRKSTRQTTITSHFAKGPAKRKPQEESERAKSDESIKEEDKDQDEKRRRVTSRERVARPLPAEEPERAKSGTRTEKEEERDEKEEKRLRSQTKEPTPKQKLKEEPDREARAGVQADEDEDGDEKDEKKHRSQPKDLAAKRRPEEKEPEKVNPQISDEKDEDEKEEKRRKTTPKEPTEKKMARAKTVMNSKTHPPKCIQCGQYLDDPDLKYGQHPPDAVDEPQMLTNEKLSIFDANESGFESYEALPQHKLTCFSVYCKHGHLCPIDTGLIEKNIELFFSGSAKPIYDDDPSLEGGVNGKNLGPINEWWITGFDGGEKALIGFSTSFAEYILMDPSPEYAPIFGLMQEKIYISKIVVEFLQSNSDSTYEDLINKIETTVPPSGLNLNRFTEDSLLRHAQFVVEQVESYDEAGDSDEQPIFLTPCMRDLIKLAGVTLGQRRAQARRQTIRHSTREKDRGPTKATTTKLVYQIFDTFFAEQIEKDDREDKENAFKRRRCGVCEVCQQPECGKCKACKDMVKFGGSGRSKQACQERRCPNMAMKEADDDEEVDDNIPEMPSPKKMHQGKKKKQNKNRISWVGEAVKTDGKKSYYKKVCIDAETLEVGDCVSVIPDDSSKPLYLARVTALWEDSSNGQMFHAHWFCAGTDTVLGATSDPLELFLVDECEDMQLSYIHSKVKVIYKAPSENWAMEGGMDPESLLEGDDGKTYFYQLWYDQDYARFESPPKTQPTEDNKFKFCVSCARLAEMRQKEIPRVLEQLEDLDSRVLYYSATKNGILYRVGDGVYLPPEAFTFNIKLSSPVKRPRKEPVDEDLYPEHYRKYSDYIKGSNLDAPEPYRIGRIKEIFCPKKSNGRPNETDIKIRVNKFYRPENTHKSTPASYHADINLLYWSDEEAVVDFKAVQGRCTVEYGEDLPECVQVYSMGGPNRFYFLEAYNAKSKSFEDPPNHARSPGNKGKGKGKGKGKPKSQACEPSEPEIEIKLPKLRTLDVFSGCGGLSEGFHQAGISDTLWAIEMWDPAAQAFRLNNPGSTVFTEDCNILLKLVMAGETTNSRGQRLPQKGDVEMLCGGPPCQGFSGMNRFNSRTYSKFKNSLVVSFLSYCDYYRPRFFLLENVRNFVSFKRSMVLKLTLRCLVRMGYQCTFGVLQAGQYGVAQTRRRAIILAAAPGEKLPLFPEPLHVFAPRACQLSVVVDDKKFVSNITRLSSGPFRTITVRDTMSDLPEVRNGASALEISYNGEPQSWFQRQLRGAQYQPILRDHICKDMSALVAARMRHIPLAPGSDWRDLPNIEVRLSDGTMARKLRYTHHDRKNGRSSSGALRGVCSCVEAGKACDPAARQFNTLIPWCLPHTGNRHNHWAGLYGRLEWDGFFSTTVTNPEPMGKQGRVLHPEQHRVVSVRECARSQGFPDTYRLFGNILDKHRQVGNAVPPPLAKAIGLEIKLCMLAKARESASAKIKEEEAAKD

## COc1ccc2c(c1)[nH]c1c(C)c(OS(=O)(=O)c3cccc4c(N(C)C)cccc34)ccc12
NCI-H23 [1]
  growth at 0.1 µM: 81%
SK-MEL-28
  growth at 0.1 µM: 75%
UACC-257
  growth at 0.1 µM: 97%
IGROV-1
  growth at 0.1 µM: 98%
OVCAR-5
  growth at 0.1 µM: 103%
RXF 393 [2]
  growth at 0.1 µM: 100%
NCI-H522
  growth at 1 µM: 50%
HT-29 [3]
  growth at 1 µM: 13%
SNB-19 [4]
  growth at 1 µM: 45%
NCI-H23 [5]
  growth at 0.001 µM: 89%
HCT-116 [6]
  growth at 0.001 µM: 100%
HCT-15
  growth at 0.001 µM: 98%
SF-539
  growth at 0.001 µM: 104%
M14
  growth at 0.001 µM: 102%
SK-OV-3
  growth at 1 µM: 32%
OVCAR-3
  growth at 0.001 µM: 100%
ACHN [7]
  growth at 0.001 µM: 100%
RXF 393 [8]
  growth at 0.001 µM: 103%
TK-10
  growth at 0.001 µM: 97%
UO-31 [9]
  growth at 0.001 µM: 94%
MCF7
  growth at 0.001 µM: 95%
RXF 393 [10]
  growth at 1 µM: -29%
SN12C
  growth at 1 µM: 51%
UO-31 [11]
  growth at 1 µM: 54%
MOLT-4
  growth at 10 µM: 7%
HOP-62 [12]
  growth at 10 µM: 35%
HCT-116 [13]
  growth at 10 µM: 5%
HT-29 [14]
  growth at 10 µM: 8%
SNB-19 [15]
  growth at 10 µM: 27%
ACHN [16]
  growth at 10 µM: 21%
DU-145
  growth at 10 µM: 2%
HOP-62 [17]
  GI50: 17.3 µM
  TGI: > 100 µM
HOP-62 [17]; [30]
  CC50: > 100 µM
KM12 [18]
  GI50: 41.5 µM
  TGI: > 100 µM
KM12 [18]; [30]
  CC50: > 100 µM
SW-620 [19]
  GI50: 4.32 µM
  TGI: > 100 µM
SW-620 [19]; [30]
  CC50: > 100 µM
786-0 [20]
  GI50: 5.42 µM
  TGI: > 100 µM
786-0 [20]; [30]
  CC50: > 100 µM
ACHN [21]
  GI50: 7.38 µM
  TGI: > 100 µM
ACHN [21]; [30]
  CC50: > 100 µM
[22]
  Activity: Active
Mus musculus
  Activity: Non-toxic
[23]
  selectivity ratio: > 55
HOP-62 [24]
  growth at 0.001 µM: 101%
HOP-92
  growth at 0.001 µM: 101%
HCT-116 [25]
  growth at 0.01 µM: 106%
KM12 [26]
  growth at 0.01 µM: 102%
SW-620 [27]
  growth at 0.01 µM: 104%
NCI/ADR-RES
  growth at 0.01 µM: 111%
786-0 [28]
  growth at 0.01 µM: 103%
RXF 393 [29]
  growth at 0.01 µM: 107%
